From ChEMBL document CHEMBL4765368, “Structure guided design and synthesis of furyl thiazolidinedione derivatives as inhibitors of GLUT 1 and GLUT 4, and evaluation of their anti-leukemic potential” (Eur J Med Chem, 2020)
pIC50: −log10 of the molar value. Calls of active or inactive are those of the source. The calls are words filed in the database; no cut-off is given here.

Key:
[1] = biological target: T1, Solute carrier family 2, facilitated glucose transporter member 5 (Homo sapiens) (UniProt P22732); assay: Inhibition of transport activity of human GLUT5 expressed in hexose transporter deficient VW4000 yeast cells assessed as reduction in transporter-mediated [14C]-fructose uptake into cells at 100 uM measured after 10 mins by scintillation counting method; type: cell-based
T1 sequence (whole entry): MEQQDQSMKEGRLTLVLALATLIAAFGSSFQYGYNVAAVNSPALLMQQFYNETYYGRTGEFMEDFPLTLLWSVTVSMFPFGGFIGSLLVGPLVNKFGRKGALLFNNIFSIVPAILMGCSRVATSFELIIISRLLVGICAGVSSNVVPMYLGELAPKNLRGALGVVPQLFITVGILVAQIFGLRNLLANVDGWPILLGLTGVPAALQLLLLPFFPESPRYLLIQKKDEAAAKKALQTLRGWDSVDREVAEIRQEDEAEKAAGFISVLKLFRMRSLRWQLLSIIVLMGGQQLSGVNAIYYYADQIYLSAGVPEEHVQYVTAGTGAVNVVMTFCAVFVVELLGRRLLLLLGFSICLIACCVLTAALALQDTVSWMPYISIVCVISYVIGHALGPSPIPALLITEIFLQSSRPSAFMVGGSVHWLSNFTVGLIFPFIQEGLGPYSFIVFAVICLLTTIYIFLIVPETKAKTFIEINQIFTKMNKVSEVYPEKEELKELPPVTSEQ
Outline: (§1)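 The hxt0 yeast strain expressing one human GLUT was grown at 30 °C and resuspended in PBS pH 7.4 at OD600 ~10. Uptake was started with 14C-glucose at 5 mM final (GLUT1, GLUT4) or 14C-fructose at 10 mM final (GLUT5). It was quenched after 10 min with ice-cold 0.1 M KPi/0.1 M LiCl pH 5.5, filtered and counted by scintillation. Compound at 100 μM with 1% DMSO; DMSO control and phloretin 200 μM (GLUT1/4) or MSNBA 100 μM (GLUT5) as references. Triplicates.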

CCRF-CEM = assay: Cytotoxicity against human CCRF-CEM cells assessed as reduction in cell viability measured after 48 hrs by Hoechst 33342/propidium iodide staining based imaging analysis; type: functional
Outline: (§2)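 Cells were seeded at 10,000 per well (HS-27 at 3,000) in 10% FBS RPMI (leukemic lines) or DMEM (MDA-MB-231, HS-27). Compound in DMSO (1% v/v final) at 0.5–100 µM for 48 h. Hoechst 33342 and PI were added 2 h before automated imaging; dead cells were co-stained. Quadruplicates. CC50 was taken by linear interpolation between the two concentrations nearest 50% death.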

K562 = assay: Cytotoxicity against human K562 cells assessed as reduction in cell viability measured after 48 hrs by Hoechst 33342/propidium iodide staining based imaging analysis; type: functional; outline: as §2
KCL-22 = assay: Cytotoxicity against human KCL-22 cells assessed as reduction in cell viability measured after 48 hrs by Hoechst 33342/propidium iodide staining based imaging analysis; type: functional; outline: as §2
[2] = biological target: T2, Histone deacetylase 8 (Homo sapiens) (UniProt Q9BY41); assay: (§3) Inhibition of recombinant human His6/SUMO-tagged HDAC8 expressed in Escherichia coli (BL21) DE3 pLysS assessed as residual activity at 50 uM using Boc-Lys(trifluoroacetyl)-AMC as substrate preincubated for 60 mins followed by substrate addition and measured after 60 mins by fluorescence assay relative to control; conditions: time 120.0 min
T2 sequence (whole entry): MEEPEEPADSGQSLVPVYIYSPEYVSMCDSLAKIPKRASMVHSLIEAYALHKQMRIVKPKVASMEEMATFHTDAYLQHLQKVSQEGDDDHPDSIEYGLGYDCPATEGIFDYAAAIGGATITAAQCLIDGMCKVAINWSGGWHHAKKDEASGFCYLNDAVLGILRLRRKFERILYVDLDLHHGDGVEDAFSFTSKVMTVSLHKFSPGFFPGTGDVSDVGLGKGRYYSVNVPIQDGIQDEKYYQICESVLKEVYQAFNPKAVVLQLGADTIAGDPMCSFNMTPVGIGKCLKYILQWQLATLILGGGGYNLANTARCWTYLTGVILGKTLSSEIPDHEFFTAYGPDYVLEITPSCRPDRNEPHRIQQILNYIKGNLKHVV
Outline: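 20 μM Boc-Lys(trifluoroacetyl)-AMC was then added for 60 min at 30 °C, the reaction stopped with 1.7 μM SATFMK and developed with 0.4 mg/ml trypsin, and AMC fluorescence read at Ex 350/Em 450 nm. Triplicates; percent relative activity.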

[3] = biological target: Histone deacetylase 4 (Homo sapiens) (UniProt P56524); assay: as §3, with “N-terminal GST-tagged HDAC4 (627 to end residues)” for “His6/SUMO-tagged HDAC8”, “baculovirus infected Sf9 insect cells” for “Escherichia coli (BL21) DE3 pLysS”; conditions: time 120.0 min
Chain of Histone deacetylase 4 (Homo sapiens) (P56524 whole entry): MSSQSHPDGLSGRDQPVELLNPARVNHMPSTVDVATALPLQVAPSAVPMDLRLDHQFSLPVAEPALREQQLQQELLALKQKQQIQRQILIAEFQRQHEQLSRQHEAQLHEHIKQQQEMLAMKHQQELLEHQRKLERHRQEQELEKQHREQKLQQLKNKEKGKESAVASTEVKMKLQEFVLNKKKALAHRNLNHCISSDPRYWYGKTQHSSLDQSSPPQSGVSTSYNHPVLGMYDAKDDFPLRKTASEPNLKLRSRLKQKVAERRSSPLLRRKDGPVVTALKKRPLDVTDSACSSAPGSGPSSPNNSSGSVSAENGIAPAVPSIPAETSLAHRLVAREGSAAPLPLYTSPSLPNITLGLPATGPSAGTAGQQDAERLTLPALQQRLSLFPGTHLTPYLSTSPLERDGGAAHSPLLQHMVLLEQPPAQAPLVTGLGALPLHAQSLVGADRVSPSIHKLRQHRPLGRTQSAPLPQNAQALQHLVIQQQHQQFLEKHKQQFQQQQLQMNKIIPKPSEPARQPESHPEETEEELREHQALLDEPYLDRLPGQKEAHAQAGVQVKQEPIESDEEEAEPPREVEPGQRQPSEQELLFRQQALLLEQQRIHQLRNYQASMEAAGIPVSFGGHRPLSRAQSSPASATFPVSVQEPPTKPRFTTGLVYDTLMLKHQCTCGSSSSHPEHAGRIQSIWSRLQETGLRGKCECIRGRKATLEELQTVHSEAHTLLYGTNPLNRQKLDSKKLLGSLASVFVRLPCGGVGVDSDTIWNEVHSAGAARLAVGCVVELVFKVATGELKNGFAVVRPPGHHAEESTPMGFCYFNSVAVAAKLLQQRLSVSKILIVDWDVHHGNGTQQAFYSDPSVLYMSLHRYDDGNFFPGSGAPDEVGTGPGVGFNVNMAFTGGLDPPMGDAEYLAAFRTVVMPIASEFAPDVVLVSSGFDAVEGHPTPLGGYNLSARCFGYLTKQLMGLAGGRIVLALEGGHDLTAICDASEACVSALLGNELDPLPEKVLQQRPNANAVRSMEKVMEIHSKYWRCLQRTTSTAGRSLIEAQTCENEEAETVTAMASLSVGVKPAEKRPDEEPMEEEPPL

[4] = biological target: T3, Solute carrier family 2, facilitated glucose transporter member 1 (Homo sapiens) (UniProt P11166); assay: Inhibition of transport activity of human GLUT1 expressed in hexose transporter deficient VW4000fgy1 yeast cells assessed as reduction in transporter-mediated [14C]-hexose uptake into cells at 100 uM measured after 10 mins by scintillation counting method relative to control; type: cell-based; outline: as §1
T3 sequence (whole entry): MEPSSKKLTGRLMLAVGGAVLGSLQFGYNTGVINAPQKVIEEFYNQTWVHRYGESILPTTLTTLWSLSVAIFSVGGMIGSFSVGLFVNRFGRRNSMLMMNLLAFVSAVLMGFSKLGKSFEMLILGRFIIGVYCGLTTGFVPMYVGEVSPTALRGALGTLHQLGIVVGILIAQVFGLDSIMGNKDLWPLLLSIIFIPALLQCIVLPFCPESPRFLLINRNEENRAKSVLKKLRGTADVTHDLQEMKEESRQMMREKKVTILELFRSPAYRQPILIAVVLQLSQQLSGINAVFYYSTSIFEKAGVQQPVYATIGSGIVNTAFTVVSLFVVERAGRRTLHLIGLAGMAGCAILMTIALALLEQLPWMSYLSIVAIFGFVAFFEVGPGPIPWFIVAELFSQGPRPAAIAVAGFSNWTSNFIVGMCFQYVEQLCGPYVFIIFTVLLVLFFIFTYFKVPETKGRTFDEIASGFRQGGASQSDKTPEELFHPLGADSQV

[5] = biological target: T4, Solute carrier family 2, facilitated glucose transporter member 4 (Homo sapiens) (UniProt P14672); assay: Inhibition of transport activity of human GLUT4 expressed in hexose transporter deficient […] erg4 yeast cells assessed as reduction in transporter-mediated [14C]-hexose uptake into cells at 100 uM measured after 10 mins by scintillation counting method relative to control; type: cell-based; outline: as §1
T4 sequence (whole entry): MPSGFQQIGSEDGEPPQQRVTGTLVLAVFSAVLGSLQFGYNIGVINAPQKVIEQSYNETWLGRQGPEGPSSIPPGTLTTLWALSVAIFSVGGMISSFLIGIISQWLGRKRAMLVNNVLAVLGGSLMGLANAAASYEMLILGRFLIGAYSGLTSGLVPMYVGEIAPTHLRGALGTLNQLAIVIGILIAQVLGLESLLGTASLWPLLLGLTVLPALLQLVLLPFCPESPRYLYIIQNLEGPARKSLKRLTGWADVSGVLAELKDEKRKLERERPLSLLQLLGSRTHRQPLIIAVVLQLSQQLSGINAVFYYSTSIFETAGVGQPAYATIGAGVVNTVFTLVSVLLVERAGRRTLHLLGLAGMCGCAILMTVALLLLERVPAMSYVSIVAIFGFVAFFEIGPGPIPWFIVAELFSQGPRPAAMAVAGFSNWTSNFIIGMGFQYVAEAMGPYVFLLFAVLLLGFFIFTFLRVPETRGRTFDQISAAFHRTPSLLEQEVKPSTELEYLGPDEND

[6] = biological target: T5, Solute carrier family 2, facilitated glucose transporter member 1 (Homo sapiens, UniProt P11166); assay: Inhibition of transport activity of human GLUT1 expressed in hexose transporter deficient VW4000fgy1 yeast cells assessed as reduction in transporter-mediated [14C]-hexose uptake into cells measured after 10 mins by scintillation counting method; type: cell-based
T5 sequence (P11166 whole entry): T3 sequence (whole entry)
Outline: (§4)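 GLUT1 (VW4000fgy1) or GLUT4 (VW4000fgy1erg4) hxt0 yeast were grown on maltose and then glucose and resuspended in PBS pH 7.4 at OD600 ~10. Compound was used at 0.1–100 μM, final 1% DMSO. Uptake of 5 mM 14C-glucose over 10 min was stopped with ice-cold quench buffer, filtered and counted by scintillation. IC50 was taken from dose-response curves of three independent measurements.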

[7] = biological target: T6, Solute carrier family 2, facilitated glucose transporter member 4 (Homo sapiens, UniProt P14672); assay: Inhibition of transport activity of human GLUT4 expressed in hexose transporter deficient W4000fgy1 erg4 yeast cells assessed as reduction in transporter-mediated [14C]-hexose uptake into cells measured after 10 mins by scintillation counting method; type: cell-based; outline: as §4
T6 sequence (P14672 whole entry): T4 sequence (whole entry)

Histone deacetylase 8 = biological target: T7, Histone deacetylase 8 (Homo sapiens, UniProt Q9BY41); assay: Inhibition of recombinant human His6/SUMO-tagged HDAC8 expressed in Escherichia coli (BL21) DE3 pLysS using Boc-Lys(trifluoroacetyl)-AMC as substrate preincubated for 60 mins followed by substrate addition and measured after 60 mins by fluorescence assay
T7 sequence (Q9BY41 whole entry): T2 sequence (whole entry)

inhibition [1] | Activity [2] [%] | Activity [3] [%] | inhibition [4] [%] | inhibition [5] [%] | pIC50 [6] | pIC50 [7] | pIC50 (Histone deacetylase 8) | SMILES | CC50 (CCRF-CEM) [µM] | CC50 (K562) [µM] | CC50 (KCL-22) [µM]
inactive | > 50 | > 50 |  |  |  |  |  | O=C(CN1C(=O)S/C(=C/c2ccco2)C1=O)Nc1ccc(Cl)cc1C(F)(F)F | 79.9 | > 100 | > 100
inactive | > 50 | > 50 |  |  |  |  |  | O=C(CN1C(=O)S/C(=C/c2ccco2)C1=O)Nc1c(F)cc(Br)cc1F |  |  | 
inactive | > 50 | > 50 |  |  |  |  |  | O=C(CN1C(=O)S/C(=C/c2ccco2)C1=O)Nc1cc(C(F)(F)F)ccc1Cl |  |  | 
inactive | > 50 | > 50 | > 50 | > 50 | 4.14 | 3.91 |  | Cc1cccc2sc(NC(=O)CN3C(=O)S/C(=C/c4ccco4)C3=O)nc12 | 96.8 | 97.1 | 97
inactive | > 50 | > 50 |  |  |  |  |  | O=C(CN1C(=O)S/C(=C/c2ccco2)C1=O)Nc1ccccc1 |  |  | 
 | > 50 | > 50 |  |  |  |  |  | O=C(CN1C(=O)S/C(=C/c2ccco2)C1=O)Nc1ccc(Br)c(Br)c1 |  |  | 
inactive | > 50 | > 50 |  |  |  |  |  | O=C(CN1C(=O)S/C(=C/c2ccco2)C1=O)Nc1ccccn1 |  |  | 
inactive | > 50 | > 50 |  |  |  |  |  | O=C(CN1C(=O)S/C(=C/c2ccco2)C1=O)Nc1ccc(Oc2ccccc2)cc1 |  |  | 
inactive | > 50 | > 50 |  |  |  |  |  | O=C(CN1C(=O)S/C(=C/c2ccco2)C1=O)Nc1nccs1 |  |  | 
inactive | > 50 | > 50 |  |  |  |  |  | O=C(CN1C(=O)S/C(=C/c2ccco2)C1=O)Nc1ccc(Br)cc1F |  |  | 
inactive | > 50 | > 50 |  |  |  |  |  | Cc1c(NC(=O)CN2C(=O)S/C(=C/c3ccco3)C2=O)c(=O)n(-c2ccccc2)n1C |  |  | 
inactive | > 50 | > 50 |  |  |  |  |  | O=C(CN1C(=O)S/C(=C/c2ccco2)C1=O)Nc1ccc(F)cc1F |  |  | 
inactive | > 50 | > 50 |  |  |  |  |  | COc1ccc(NC(=O)CN2C(=O)S/C(=C/c3ccco3)C2=O)cc1 |  |  | 
inactive | > 50 | > 50 |  |  |  |  |  | O=C(CN1C(=O)S/C(=C/c2ccco2)C1=O)Nc1ccc(F)cc1 |  |  | 
inactive | > 50 | > 50 |  |  |  |  |  | O=C(CN1C(=O)S/C(=C/c2ccco2)C1=O)Nc1ccccc1F |  |  | 
inactive | > 50 | > 50 |  |  |  |  |  | O=C(CN1C(=O)S/C(=C/c2ccco2)C1=O)Nc1cccc(F)c1 |  |  | 
inactive | > 50 | > 50 |  |  |  |  |  | O=C(CN1C(=O)S/C(=C/c2ccco2)C1=O)Nc1cccc(C(F)(F)F)c1 |  |  | 
inactive | > 50 | > 50 |  |  |  |  |  | Cc1ccc(NC(=O)CN2C(=O)S/C(=C/c3ccco3)C2=O)cc1Cl |  |  | 
inactive | > 50 | > 50 |  |  |  |  |  | Cc1cc(NC(=O)CN2C(=O)S/C(=C/c3ccco3)C2=O)no1 | > 100 | 98.6 | > 100
inactive | > 50 | > 50 |  |  |  |  |  | O=C(CN1C(=O)S/C(=C/c2ccco2)C1=O)Nc1ccc(Br)cc1 | 81 | 94 | 98.2
inactive | > 50 | > 50 |  |  |  |  |  | Cc1ccc(NC(=O)CN2C(=O)S/C(=C/c3ccco3)C2=O)cc1 | 102 | > 100 | > 100
inactive | 17 | > 50 |  |  |  |  | 4.89 | O=C(CN1C(=O)S/C(=C/c2ccco2)C1=O)Nc1ccc([N+](=O)[O-])cc1 |  |  | 
